Activity calls are given as the source filed them. The rule behind the calls is not given here.
Tests used:
Fusarium graminearum [1] = assay: Induction of growth of Fusarium graminearum after 4 to 12 days; type: organism-based; conditions: in vivo
Summary of the method: (§1)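 Mycelial fragments (6 mm diameter, from 10-day cultures) were seeded on PDA in Petri dishes. Essential oil was added at 450 and 900 µL/mL, and plates were sealed and incubated in the dark at 22 °C. Controls received distilled water instead of oil. Mean diametric colony growth was read at 4, 8 and 12 days. Inhibition % = 100(C − T)/C, where C is the control diameter and T the oil-treated diameter.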

Candida albicans = assay: Antimicrobial activity against Candida albicans ATCC 14053 assessed as growth inhibition after 24 hr by broth microdilution method; type: functional
Summary of the method: (§2)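 Broth microdilution. Oils prepared as […] in DMSO and diluted in the plates to 3.5–900 µL/mL. Inoculum 5×10^5 cfu/mL, checked by plating on PDA. Incubated aerobically for 24 h at 37 °C (C. albicans at 30 °C). MIC taken as the first well, in ascending order, with no pellet or turbidity. MBC (99.9% kill) from 25 µL subcultured on PDA overnight at 37 °C. Three repeats.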

Pseudomonas aeruginosa = assay: Antimicrobial activity against Pseudomonas aeruginosa ATCC 9027 assessed as growth inhibition after 24 hr by broth microdilution method; type: functional; summary of the method: as §2
Escherichia coli = assay: Antimicrobial activity against Escherichia coli ATCC 8739 assessed as growth inhibition after 24 hr by broth microdilution method; type: functional; summary of the method: as §2
[2] = system: Staphylococcus epidermidis; assay: Antimicrobial activity against Staphylococcus epidermidis ATCC 12228 assessed as growth inhibition after 24 hr by broth microdilution method; type: functional; summary of the method: as §2
Staphylococcus aureus = assay: Antimicrobial activity against Staphylococcus aureus ATCC 6538 assessed as growth inhibition after 24 hr by broth microdilution method; type: functional; summary of the method: as §2
Rhizoctonia solani = assay: Antifungal activity against Rhizoctonia solani assessed as mycelial growth inhibition after 4 to 12 days; type: functional, organism-based
Summary of the method: (§3)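 Mycelial plugs (6 mm, 10-day-old cultures) inoculated on PDA in Petri dishes; essential oil added at 450 and 900 µL/mL; dishes sealed with Parafilm and held in the dark at 22 °C. Control: PDA plus distilled water. Mean colony diameter measured at 4, 8 and 12 days; inhibition I = 100(C − T)/C. Plates without growth were transferred to plain PDA for 48 h to tell fungistatic from fungicidal.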

Fusarium culmorum = assay: Antifungal activity against Fusarium culmorum assessed as mycelial growth inhibition after 4 to 12 days; type: functional, organism-based; summary of the method: as §3
Fusarium graminearum [3] = assay: Antifungal activity against Fusarium graminearum assessed as mycelial growth inhibition after 4 to 12 days; type: functional, organism-based; summary of the method: as §1
[4] = system: Fusarium oxysporum f. sp. lycopersici; assay: Antifungal activity against Fusarium oxysporum f. sp. lycopersici assessed as mycelial growth inhibition after 4 to 12 days; type: functional, organism-based; summary of the method: as §3
Botrytis cinerea = assay: Antifungal activity against Botryotinia fuckeliana assessed as mycelial growth inhibition after 4 to 12 days; type: functional, organism-based; summary of the method: as §3

SMILES	Activity (Fusarium graminearum [1])	MIC (Candida albicans) [uL/ml]	MIC (Pseudomonas aeruginosa) [uL/ml]	MIC (Escherichia coli) [uL/ml]	MIC [2] [uL/ml]	MIC (Staphylococcus aureus) [uL/ml]	growth inhibition (GI) (Rhizoctonia solani)	growth inhibition (GI) (Fusarium culmorum)	growth inhibition (GI) (Fusarium graminearum [3])	growth inhibition (GI) [4]	growth inhibition (GI) (Botrytis cinerea)
CC1=CC(=O)[C@@H]2C[C@H]1C2(C)C [VERBENONE]	Toxic	>900	>900	>900	>900	>900	inactive	inactive	inactive	inactive	inactive
C=C1[C@@H]2CC[C@@H](C2)C1(C)C [(-)-CAMPHENE]	Toxic	>900	>900	>900	>900	>900	inactive	inactive	inactive	inactive	inactive
CC1=CCC2CC1C2(C)C (stereo not drawn) [ALPHA-PINENE]	Toxic	>900	>900	>900	>900	>900	inactive	inactive	inactive	inactive	inactive
CC1(C)C2CCC1(C)C(O)C2 (stereo not given) [BORNEOL]	Toxic	>900	>900	>900	>900	>900	inactive	inactive	inactive	inactive	inactive
CC12CCC(CC1=O)C2(C)C (stereo not given) [CAMPHOR]	Toxic	>900	>900	>900	>900	>900	inactive	inactive	inactive	inactive	inactive

— ChEMBL document CHEMBL3045403, “chemical composition, plant genetic differences, antimicrobial and antifungal activity investigation of the essential oil of Rosmarinus officinalis L” (J Agric Food Chem, 2004)
